ChEMBL document CHEMBL1147133, “Identification of anthranilic acid derivatives as a novel class of allosteric inhibitors of hepatitis C NS5B polymerase” (J Med Chem, 2007)

Tests used:
[1] = system: Hepatitis C virus; experiment: Inhibition of HCV 1b BK NS5B delta21 RNA polymerase expressed in Escherichia coli; set-up: species or system Hepatitis C virus subtype 1b
[2] = system: Hepatitis C virus; experiment: Antiviral activity in Huh7 cells containing HCV 1b BB7 replicon; format: functional, organism-based, Hepacivirus hominis; conditions: genotype 1b, Huh-7
How it was run: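 Huh7 cells carrying the genotype 1b BB7 replicon were exposed to increasing compound concentrations for 3 days in DMEM with 2% FCS and no G418. HCV, ribosomal and GAPDH mRNA levels were measured by quantitative TaqMan RT-PCR. Values are averages of at least three determinations.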

[3] = Cytotoxicity against Huh7 cells by MTS assay; format: cell-based; conditions: Homo sapiens, Huh-7
[4] = Inhibition of human DNA polymerase beta
How it was run: (§1)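 The enzyme was incubated with compound in buffer containing four dNTPs spiked with [α-33P]TTP, with dNTPs and templates at their respective Km levels. Templates were poly(dA)-oligo(dT)12 for HIV RT, activated calf thymus DNA for CT pol α and human pol α/β, and singly primed M13 DNA for human pol γ. Reactions ran 1-2 h at 37 °C, and filtered product was counted. Values are averages of at least three determinations.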

[5] = Inhibition of human DNA polymerase gamma; how it was run: as §1
[6] = Inhibition of calf thymus DNA polymerase alpha; set-up: species or system Bos taurus; how it was run: as §1
[7] = Inhibition of HIV reverse transcriptase; set-up: species or system Human immunodeficiency virus; how it was run: as §1
[8] = Inhibition of RNA polymerase 2; set-up: species or system Homo sapiens
[9] = Inhibition of human DNA polymerase alpha; how it was run: as §1

IC50 [1] [µM] | IC50 [2] [µM] | SMILES | IC50 [3] [µM] | other results
> 33 | – | O=C(COc1ccc(Cl)cc1)Nc1cccc(C(=O)O)c1 | – | –
7.47 | – | CC(=O)c1cc(F)c(C)cc1NCC(=O)Nc1ccccc1C(=O)O | – | –
5.1 | – | N#Cc1ccc(OCC(=O)Nc2ccccc2C(=O)O)cc1 | – | –
1.27 | > 11 | O=C(COc1cc(F)c(F)cc1F)Nc1ccccc1C(=O)O | > 115 | –
> 31 | – | COC(=O)c1ccccc1NC(=O)COc1ccc(Cl)cc1 | – | –
0.11 | > 11 | Cc1cc(OCC(=O)Nc2ccccc2C(=O)O)c(Br)cc1Cl | > 115 | –
0.2 | 13 | O=C(CNc1ccc(Cl)c(Cl)c1)Nc1ccccc1C(=O)O | 47 | –
0.45 | > 11 | O=C(COc1ccc(Cl)cc1Cl)Nc1ccccc1C(=O)O | > 115 | –
– | 2 | CC(=O)c1cc(F)c(Cl)cc1NCC(=O)Nc1ccccc1C(=O)O | > 137 | IC50 [4]: > 137 µM; IC50 [5]: > 27 µM; IC50 [6]: > 137 µM; IC50 [7]: > 137 µM; IC50 [8]: > 137 µM; IC50 [9]: > 137 µM
0.022 | 30 | CC(=O)c1cc(Br)c(Cl)cc1NCC(=O)Nc1ccccc1C(=O)O | > 117 | –
0.76 | – | C[C@H](Oc1ccc(Cl)cc1)C(=O)Nc1ccccc1C(=O)O | – | –
3.23 | – | O=C(COc1ccc(Br)cc1)Nc1ccccc1C(=O)O | – | –
3.36 | – | CCC(=O)c1cc(Cl)ccc1NCC(=O)Nc1ccccc1C(=O)O | – | –
0.21 | 32 | CC(=O)c1cc(C)c(C)cc1NCC(=O)Nc1ccccc1C(=O)O | > 147 | –
0.032 | 5 | CCc1cc(NCC(=O)Nc2ccccc2C(=O)O)c(C(C)=O)cc1Cl | 44 | –
1.05 | 30 | CC(=O)c1cc(C)c(Cl)cc1NCC(=O)Nc1ccccc1C(=O)O | > 139 | –
0.86 | > 11 | CC(=O)c1ccc(Cl)cc1OCC(=O)Nc1ccccc1C(=O)O | > 115 | –
0.01 | 2 | CC(=O)c1cc(F)c(Br)cc1NCC(=O)Nc1ccccc1C(=O)O | > 122 | IC50 [4]: > 122 µM; IC50 [5]: > 24 µM; IC50 [6]: > 122 µM; IC50 [7]: > 122 µM; IC50 [8]: > 122 µM; IC50 [9]: > 122 µM
> 30 | – | CC(C)(Oc1ccc(Cl)cc1)C(=O)Nc1ccccc1C(=O)O | – | –
0.03 | 10 | CC(=O)c1cc(Cl)c(Cl)cc1NCC(=O)Nc1ccccc1C(=O)O | 123 | –
0.23 | > 11 | CC(=O)c1cc(F)c(Cl)cc1OCC(=O)Nc1ccccc1C(=O)O | > 115 | –
0.14 | > 11 | CC(=O)c1cc(Cl)c(C)cc1OCC(=O)Nc1ccccc1C(=O)O | > 115 | –

IC50 [1] [µM] | IC50 [2] [µM] | SMILES | IC50 [3] [µM] | other results
0.87 | – | O=C(CNc1cccc(Br)c1)Nc1ccccc1C(=O)O | – | –
0.03 | > 11 | O=C(COc1cc(Cl)c(Cl)cc1Cl)Nc1ccccc1C(=O)O | > 115 | –
0.17 | 14 | CN(CC(=O)Nc1ccccc1C(=O)O)c1ccc(Cl)c(Cl)c1 | 47 | –
0.21 | 40 | O=C(CNc1ccc(F)c(Cl)c1)Nc1ccccc1C(=O)O | 155 | –
35 | – | COc1ccc(OCC(=O)Nc2ccccc2C(=O)O)cc1 | – | –
2.8 | > 11 | CC(=O)c1cc(C)ccc1OCC(=O)Nc1ccccc1C(=O)O | > 115 | –
1.14 | – | O=C(COc1cccc(Br)c1)Nc1ccccc1C(=O)O | – | –
0.18 | 17 | CC(=O)c1cc(Cl)c(F)cc1NCC(=O)Nc1ccccc1C(=O)O | > 137 | –
> 37 | – | O=C(COc1ccccc1)Nc1ccccc1C(=O)O | – | –
0.08 | 3.1 | CC(=O)c1cc(Cl)c(C)cc1NCC(=O)Nc1ccccc1C(=O)O | > 139 | –
0.57 | > 11 | COc1cc(Cl)ccc1OCC(=O)Nc1ccccc1C(=O)O | > 115 | –
5.2 | – | O=C(COc1ccc(F)cc1)Nc1ccccc1C(=O)O | – | –
0.11 | > 11 | CC(=O)c1cc(Cl)c(F)cc1OCC(=O)Nc1ccccc1C(=O)O | > 115 | –
1.5 | > 11 | CC(=O)c1cc(F)ccc1OCC(=O)Nc1ccccc1C(=O)O | > 115 | –
0.57 | > 11 | Cc1cc(Cl)ccc1OCC(=O)Nc1ccccc1C(=O)O | > 115 | –
4.4 | – | O=C(CSc1ccc(Cl)cc1)Nc1ccccc1C(=O)O | – | –
0.53 | > 11 | CC(=O)c1cc(Cl)ccc1OCC(=O)Nc1ccccc1C(=O)O | > 115 | –
50 | – | C[C@@H](Oc1ccc(Cl)cc1)C(=O)Nc1ccccc1C(=O)O | – | –
> 28 | – | O=C(COc1ccc(Cl)cc1)Nc1ccc(C(=O)O)cc1 | – | –
0.23 | 12 | CC(=O)c1cc(Cl)ccc1NCC(=O)Nc1ccccc1C(=O)O | > 144 | –
0.11 | 43 | CC(=O)c1cc(Br)ccc1NCC(=O)Nc1ccccc1C(=O)O | > 128 | –
